Our source for the Cytotoxicity, T/C corr and Cytocidal effect values is ChEMBL document CHEMBL1135613, “Soluble tetraarylporphyrin-platinum conjugates as cytotoxic and phototoxic antitumor agents” (J Med Chem, 2002).

Common to all, as to format: cell-based
Details in all cases: human

The subject of data set [1] is TCC-SUP. Briefly: Cytotoxicity of compound in light was determined at 1 uM in TCC-SUP transitional bladder cancer cells; Marked light-induced toxicity.
Data set [2] relates to TCC-SUP. Kind of data set: Cytotoxicity of compound was determined from treated to that of control TCC-SUP cells. Put shortly:
(§1)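 Kinetic (multiple-point) chemosensitivity assay: TCC-SUP cells (passage 56) seeded in microplates, drug added after 48 h at 1, 5 and 10 µM from 10 mM stocks, 0.1% (v/v) final solvent. Medium left unchanged; growth followed by absorbance at 578 nm up to 144 h. T/C corr. = (T−C0)/(C−C0)×100; cytocidal effect = (C0−T)/C0×100 when T<C0.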

Data set [3] relates to TCC-SUP. Kind of data set: Cytotoxicity of compound in dark was determined at 1 uM in TCC-SUP transitional bladder cancer cells; No statistically significant cytotoxicity.
Data set [4] concerns TCC-SUP. Briefly: Cytotoxicity of compound in dark was determined at 10 uM in TCC-SUP transitional bladder cancer cells; No statistically significant cytotoxicity.
Data set [5] deals with TCC-SUP. Kind of data set: Photoxicity of compound in light was determined at 1 uM in TCC-SUP transitional bladder cancer cells; Marked light-induced toxicity.
Data set [6] concerns TCC-SUP. Kind of data set: Cytotoxicity of compound in dark was determined at 5 uM in TCC-SUP transitional bladder cancer cells; No statistically significant cytotoxicity.
Data set [7] relates to TCC-SUP. Briefly: Cytotoxicity of compound was determined from treated to that of control on the proliferation of TCC-SUP cells at 1 uM. An outline of the steps:
as §1

Data set [8] concerns TCC-SUP. Kind of data set: Cytocidal of compound was determined from 10 uM in TCC-SUP cells incubated for 144 hr. An outline of the steps: as §1
Data set [9] concerns TCC-SUP. Kind of data set: Cytotoxicity of compound was determined from treated to that of control on the proliferation of TCC-SUP cells at 5 uM. An outline of the steps: as §1

With `COCCOCCOc1ccc(-c2c3nc(c(-c4ccc(OCCOCCOC)cc4)c4ccc([nH]4)c(-c4ccc(OC(C(=O)O)C(=O)O)cc4)c4nc(c(-c5ccc(OCCOCCOC)cc5)c5ccc2[nH]5)C=C4)C=C3)cc1`, the figures for the Cytotoxicity result with TCC-SUP [1] and with TCC-SUP [3] were “Marked light-induced toxicity” and “No effect”, respectively. In the data set on TCC-SUP [2], this compound came in with a T/C corr of 37%.
With `COCCOCCOCCOCCOCCOCCOCCOCCOCCOCCOCCOCCOCCOCCOCCOCCOCCOc1ccc(-c2c3nc(c(-c4ccc(OCCOCCOCCOCCOCCOCCOCCOCCOCCOCCOCCOCCOCCOCCOCCOCCOCCOC)cc4)c4ccc([nH]4)c(-c4ccc(OC(C(=O)O)C(=O)O)cc4)c4nc(c(-c5ccc(OCCOCCOCCOCCOCCOCCOCCOCCOCCOCCOCCOCCOCCOCCOCCOCCOCCOC)cc5)c5ccc2[nH]5)C=C4)C=C3)cc1`, in the data set with TCC-SUP [4], the Cytotoxicity result is “No effect”.
Turning to `COCCOCCOCCOc1ccc(-c2c3nc(c(-c4ccc(OCCOCCOCCOC)cc4)c4ccc([nH]4)c(-c4ccc(OC(C(=O)O)C(=O)O)cc4)c4nc(c(-c5ccc(OCCOCCOCCOC)cc5)c5ccc2[nH]5)C=C4)C=C3)cc1`, the results for the Cytotoxicity entry in the data set with TCC-SUP [5] and in the data set with TCC-SUP [6] were “Marked light-induced toxicity” and “No effect”, respectively. This compound also displayed a T/C corr with TCC-SUP [2] of 37%.
For the compound “Diammine[2-(4-{10,15,20-tris[4-(1,4,7,10-tetraoxaundecyl)phenyl]porphyrin-5-yl}phenoxy)malonato]platinum-(II)”, the T/C corr in the data set on TCC-SUP [7] was 26.2%; in the data set with TCC-SUP [9], 2.8%. This compound also displayed a Cytocidal effect with TCC-SUP [8] of 17.1%.
